This is one part of a sample in which hits are shown more often than they occur.
INS-1E ATP HTS = protection of INS-1E cells from cytokine death, primary screen, ATP luminescence, single point | actives 0.1% (n = 20,000) | protection from cytokine-induced ATP loss, % at 10 µM | INS-1E cytokine-induced death, 48 h; normalised: neutral wells 0, positive control 100 | AID 488910, 2010;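 active = mean replicate protection from cytokine-induced ATP loss at least 50% and at least 75% of replicates each reaching 50%; inconclusive = meets only one of the two criteria, mean or replicate share; inactive = fails both the mean and replicate share criteria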
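Assay system – rat INS-1E insulinoma cell line · Quantity – 8000 cells per well · Buffer or medium – RPMI without phenol red, 5% FBS · Schedule – 48 h co-treatment, 10 min post-lysis read · Technique – luminescent ATP assay (CellTiter-Glo)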
YB-1 expr inh = inhibitors of YB-1 gene expression, primary screen, cell-based, fluorescence; U2OS, qRT-PCR YB-1 vs CDIP delta delta Cp, 16 h; stronger effect = higher value; zero = DMSO, each unit about twofold; delta delta Cp (YB-1 minus CDIP) (concentration not given with the values); actives 0.37% (n = 30,000); AID 434959, 2010;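 active = delta delta Cp rounded down to an integer at or above 3, about 3 SD of DMSO wells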;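 note: higher means less YB-1 transcript or more CDIP transcript relative to DMSO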
T cruzi intra = inhibitors of intracellular Trypanosoma cruzi, primary screen, cell-based, plate reader, single point, set 2; intracellular Trypanosoma cruzi in host cells; activity score (inhibition), % at 5.01 µM; actives 4.9% (n = 22,000); in the data active = activity score above about 55%; inconclusive = no clear call, values can overlap the other calls;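 note: parasites and compound incubated about four days before reading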
Numbers stand for hits; i = inactive; ? = inconclusive; nt = no result given.

SMILES	INS-1E ATP HTS	YB-1 expr inh	T cruzi intra
C[C@@H]1CN([C@@H](C)CO)C(=O)c2cccc(NC(=O)C3CCOCC3)c2O[C@@H]1CN(C)C(=O)NC1CCCCC1	i	i	i
C[C@H](CO)N1C[C@H](C)[C@H](CN(C)C(=O)Nc2ccc(C(F)(F)F)cc2)Oc2c(NC(=O)NC3CCCCC3)cccc2C1=O	i	i	75
CC1(C)NCCC12C(=O)N(Cc1ccccc1)c1ccccc12 (stereo unspecified)	nt	i	nt
C[C@H]1CN([C@@H](C)CO)C(=O)Cc2cc(NC(=O)Nc3ccc(C(F)(F)F)cc3)ccc2O[C@@H]1CN(C)C(=O)Nc1ccc2c(c1)OCO2	i	i	i
C[C@H](CO)N1C[C@H](C)[C@H](CN(C)S(C)(=O)=O)Oc2ncc(-c3cc4ccccc4o3)cc2C1=O	nt	i	i
C[C@@H]1CN([C@@H](C)CO)C(=O)c2cccc(NC(=O)c3nc4ccccc4s3)c2O[C@H]1CN(C)Cc1ccccc1	i	i	i
S=c1[nH]nc(CSCc2cccc3ccccc23)n1C1CCCCC1	nt	i	nt
C[C@H](CO)N1C[C@H](C)[C@@H](CN(C)Cc2ccc(Cl)c(Cl)c2)Oc2c(NC(=O)c3ccc(-c4nccs4)cc3)cccc2C1=O	i	i	62.2
C[C@@H]1CN([C@H](C)CO)C(=O)c2cc(NS(=O)(=O)c3ccc(F)cc3)ccc2O[C@@H]1CN(C)Cc1ccc(C(=O)Nc2ccccc2N)cc1	i	i	i
C[C@@H]1CN([C@H](C)CO)C(=O)Cc2cc(NC(=O)Nc3cccc4ccccc34)ccc2O[C@H]1CN(C)Cc1ccc(C(F)(F)F)cc1	i	i	58.7
CC(C)N(C(=O)Cn1c2ccccc2c2nc3ccccc3nc21)c1ccccc1	nt	i	nt
COc1ccc(CN(C)C[C@H]2Oc3ccc(NC(=O)Cc4cn(C)c5ccccc45)cc3CC(=O)N([C@@H](C)CO)C[C@H]2C)cc1	i	i	i
C[C@@H]1CN([C@@H](C)CO)C(=O)c2cccc(NC(=O)c3ccc(-c4nccs4)cc3)c2O[C@H]1CN(C)Cc1ccc(C(=O)Nc2ccccc2N)cc1	i	i	i
O=C(Nc1ccc(S(=O)(=O)NC23CC4CC(CC(C4)C2)C3)cc1)C1CC1	nt	i	nt
COc1ccccc1OC(=O)NC(C)C	nt	i	nt
C[C@@H]1CN([C@H](C)CO)C(=O)Cc2cc(NC(=O)Cc3cn(C)c4ccccc34)ccc2O[C@H]1CN(C)Cc1ccc(C(F)(F)F)cc1	i	i	63.3
C[C@@H]1CN([C@H](C)CO)C(=O)Cc2cc(NC(=O)Nc3ccc(F)cc3)ccc2O[C@H]1CN(C)Cc1ccc(C(F)(F)F)cc1	i	i	72.9
C[C@H]1CN([C@@H](C)CO)C(=O)Cc2cc(NC(=O)Cc3cn(C)c4ccccc34)ccc2O[C@H]1CN(C)Cc1ccc(C(F)(F)F)cc1	i	i	75.3
C[C@H]1CN([C@@H](C)CO)C(=O)c2cccc(NC(=O)c3nc4ccccc4s3)c2O[C@@H]1CN(C)Cc1ccccc1	i	i	i
C[C@@H]1CN([C@H](C)CO)C(=O)Cc2cc(NC(=O)Nc3ccc4c(c3)OCO4)ccc2O[C@H]1CN(C)C(=O)Nc1ccc(C(F)(F)F)cc1	i	i	i
C[C@H]1CN([C@@H](C)CO)C(=O)Cc2cc(NC(=O)Nc3ccc4c(c3)OCO4)ccc2O[C@H]1CN(C)Cc1ccc(C(F)(F)F)cc1	i	i	67.7
C[C@H](CO)N1C[C@H](C)[C@H](CN(C)S(=O)(=O)c2ccccc2)Oc2ncc(-c3ccccc3)cc2C1=O	nt	i	i
COc1ccc(C(=O)N2c3ccccc3CCc3ccccc32)cc1	nt	i	nt
C[C@H]1CN([C@@H](C)CO)C(=O)c2cccc(NC(=O)c3ccncc3)c2O[C@H]1CN(C)CC1CCCCC1	i	i	57.4
C[C@@H]1CN([C@H](C)CO)C(=O)Cc2cc(NC(=O)Nc3ccc(C(F)(F)F)cc3)ccc2O[C@@H]1CN(C)CC1CCCCC1	i	i	62
SMILES	INS-1E ATP HTS	YB-1 expr inh	T cruzi intra
C[C@H](CO)N1C[C@H](C)[C@H](CN(C)C(=O)NC2CCCCC2)Oc2c(NC(=O)Nc3cccc4ccccc34)cccc2C1=O	i	i	63
C[C@H]1CN([C@@H](C)CO)C(=O)Cc2cc(NC(=O)Nc3cccc4ccccc34)ccc2O[C@@H]1CN(C)Cc1ccc(C(F)(F)F)cc1	i	i	69.2
Cc1ccc(S(=O)(=O)Nc2ccc3c(c2)C(=O)N([C@@H](C)CO)C[C@@H](C)[C@@H](CN(C)Cc2ccc(Cl)c(Cl)c2)O3)cc1	i	i	64
N/C(=N/C(=O)N1CCOCC1)c1ccccc1	nt	i	nt
CCCC1=NN(C(=O)C(C)(C)C)C(=O)C1Cc1c(F)cccc1Cl (stereo unspecified)	nt	i	nt
N#CC(=C1SCCCS1)S(=O)(=O)c1cccs1	nt	i	nt
Cn1ccc(-c2cccc(NC(=O)Nc3ccccc3)c2)n1	nt	i	nt
CC(=O)n1c(O)c(/C=C2/C=c3ccc(C)cc3=NC2=O)sc1=N	nt	i	nt
CCN(CC)C(=S)NC(=S)c1ccc(C)cc1	nt	i	nt
C[C@H]1CN([C@@H](C)CO)C(=O)Cc2cc(NS(=O)(=O)c3ccc(Cl)cc3)ccc2O[C@@H]1CN(C)Cc1ccccc1	i	i	68.6
C[C@H](CO)N1C[C@H](C)[C@H](CN(C)C)Oc2ncc(-c3ccc(F)cc3)cc2C1=O	nt	i	65
C[C@H]1CN([C@@H](C)CO)C(=O)Cc2cc(NC(=O)Cc3cn(C)c4ccccc34)ccc2O[C@@H]1CN(C)Cc1ccc(Oc2ccccc2)cc1	i	i	i
O=C(COc1ccc(Br)cc1)NCC1CCCO1 (stereo unspecified)	nt	9.5	nt
O=C(Nc1cc(-c2ccc(Cl)cc2)[nH]n1)C1Cc2ccccc2C1	nt	i	nt
C[C@@H]1CN([C@H](C)CO)C(=O)Cc2cc(NC(=O)Nc3ccc(C(F)(F)F)cc3)ccc2O[C@@H]1CN(C)Cc1ccc2c(c1)OCO2	i	i	62.0
COc1ccc(S(=O)(=O)N[C@H]2CCN(Cc3cccc(OCCO)c3)C2)cc1	nt	i	nt
Cc1cc(C2(c3cc(C)c(N)c(C)c3)CCCCC2)cc(C)c1N	nt	i	nt
C[C@@H]1CN([C@@H](C)CO)C(=O)Cc2cc(NC(=O)Cc3cn(C)c4ccccc34)ccc2O[C@@H]1CN(C)Cc1ccccc1	i	i	i
COc1cccc2sc(NC(=O)c3ccc(S(=O)(=O)N4CCCC(C)C4)cc3)nc12 (stereo unspecified)	nt	i	nt
CC(C)S(=O)(=O)NC[C@@H]1CCCN(Cc2cccc(OCCO)c2)C1	nt	i	nt
C[C@@H]1CN([C@H](C)CO)C(=O)c2cccc(NC(=O)C3CCOCC3)c2O[C@@H]1CN(C)C(=O)NC1CCCCC1	i	10.9	i
C[C@@H]1CN([C@H](C)CO)C(=O)Cc2cc(NC(=O)Nc3ccc(C(F)(F)F)cc3)ccc2O[C@H]1CN(C)CC1CC1	i	i	i

Assay outcomes deposited in PubChem by Broad Institute.
